From ChEMBL document CHEMBL1125367 (J Med Chem, 1992)

How the values were obtained:
[1] = molecular target: D(1A) dopamine receptor (Rattus norvegicus) (UniProt P18901); assay: The percentage stimulation of adenylate cyclase activity of compound was measured on dopamine receptor D1 of Rat Striatum at 0.1 uM; type: functional
[2] = molecular target: D(1A) dopamine receptor (Rattus norvegicus) (UniProt P18901); assay: Percent stimulation of adenylate cyclase activity at dopamine receptor D1 of Rat Striatum at 1 uM; type: functional; details: values are per cent of control
[3] = molecular target: D(2) dopamine receptor (Rattus norvegicus) (UniProt P61169); assay: The percentage inhibition of adenylate cyclase activity of compound was measured on dopamine receptor D2 of Rat Striatum at 1 micro M; details: values are per cent of control
Sequence of D(2) dopamine receptor (Rattus norvegicus) (P61169 whole entry): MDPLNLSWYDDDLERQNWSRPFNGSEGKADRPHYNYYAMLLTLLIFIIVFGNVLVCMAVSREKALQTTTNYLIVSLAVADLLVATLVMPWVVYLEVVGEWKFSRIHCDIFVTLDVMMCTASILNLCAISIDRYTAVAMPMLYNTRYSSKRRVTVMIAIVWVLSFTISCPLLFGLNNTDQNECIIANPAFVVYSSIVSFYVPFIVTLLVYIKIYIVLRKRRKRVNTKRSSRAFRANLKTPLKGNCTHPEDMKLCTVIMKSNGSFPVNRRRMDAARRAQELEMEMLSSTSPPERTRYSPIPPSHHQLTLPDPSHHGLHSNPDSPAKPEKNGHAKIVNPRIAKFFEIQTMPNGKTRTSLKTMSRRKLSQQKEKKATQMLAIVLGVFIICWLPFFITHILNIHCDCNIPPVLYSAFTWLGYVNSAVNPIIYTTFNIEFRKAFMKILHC
In short: (§1)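 D-2 inhibition of basal adenylate cyclase in rat striatal synaptic membranes, 20-30 μg protein. Medium: Tris-HCl pH 7.4, 100 mM NaCl, 0.5 mM ATP, 50 μM GTP, IBMX, [α-32P]ATP, with 0.1 μM SCH 23390 present to block D-1. Incubation 20 min at 25 °C, followed by double-column cAMP isolation. Activity is given as % of basal, quadruplicates, three experiments.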

[4] = molecular target: D(2) dopamine receptor (Rattus norvegicus) (UniProt P61169); assay: The percentage inhibition of adenylate cyclase activity of compound was measured on dopamine receptor D2 of Rat Striatum at 0.1 micro M; details: values are per cent of control; in short: as §1
[5] = molecular target: D(2) dopamine receptor (Rattus norvegicus) (UniProt P61169); assay: The percentage inhibition of adenylate cyclase activity of compound was measured on dopamine receptor D2 of Rat Striatum at 0.01 micro M; details: values are per cent of control; in short: as §1
[6] = molecular target: D(1A) dopamine receptor (Rattus norvegicus) (UniProt P18901); assay: The percentage stimulation of adenylate cyclase activity of compound was measured on dopamine receptor D1 of Rat Striatum at 0.01 uM; type: functional
[7] = molecular target: D(2) dopamine receptor (Rattus norvegicus) (UniProt P61169); assay: The percentage inhibition of adenylate cyclase activity of compound was measured on dopamine receptor D2 of Rat Striatum at 10 micro M; details: values are per cent of control; in short: as §1
D(1A) dopamine receptor [8] = molecular target: T1, D(1A) dopamine receptor (Rattus norvegicus, UniProt P18901); assay: (§2) Inhibitory activity against [3H]-SCH- 23390 in Rat Striatal membrane; type: cell membranes
T1 sequence (P18901 whole entry): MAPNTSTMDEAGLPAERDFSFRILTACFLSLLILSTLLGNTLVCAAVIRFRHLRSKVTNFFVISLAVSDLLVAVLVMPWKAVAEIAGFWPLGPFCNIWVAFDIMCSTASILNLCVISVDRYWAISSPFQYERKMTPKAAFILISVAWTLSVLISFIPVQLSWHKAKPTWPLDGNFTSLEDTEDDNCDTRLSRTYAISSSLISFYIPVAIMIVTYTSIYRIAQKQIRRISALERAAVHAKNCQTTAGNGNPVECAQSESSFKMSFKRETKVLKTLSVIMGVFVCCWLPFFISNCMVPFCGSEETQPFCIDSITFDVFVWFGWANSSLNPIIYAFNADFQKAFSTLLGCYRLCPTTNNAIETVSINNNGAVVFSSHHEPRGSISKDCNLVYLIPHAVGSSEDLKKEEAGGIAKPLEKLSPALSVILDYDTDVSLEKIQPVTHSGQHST

[9] = molecular target: D(1A) dopamine receptor (Rattus norvegicus) (UniProt P18901); assay: The percentage stimulation of adenylate cyclase activity of compound was measured on dopamine receptor D1 of Rat Striatum at 10 uM; type: functional; details: values are per cent of control
[10] = molecular target: D(1A) dopamine receptor (Rattus norvegicus) (UniProt P18901); assay: Selectivity index of D1 receptor to that of D2 receptor was determined
In short: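 Index equals IC50 at D-1 ([3H]SCH 23390 binding) divided by IC50 at D-2 ([3H]spiperone binding), both measured in rat striatal membrane competition assays.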

D(2) dopamine receptor = D(2) dopamine receptor (Rattus norvegicus, UniProt P61169); assay: Inhibitory activity against [3H]spiperone in Rat Striatal membrane; type: cell membranes
Sequence of D(2) dopamine receptor (P61169 whole entry): as the sequence (P61169 whole entry) above

[11] = molecular target: D(1A) dopamine receptor (Rattus norvegicus) (UniProt P18901); assay: The percentage stimulation of adenylate cyclase activity of compound was measured on dopamine receptor D1 of Rat Striatum at 0.1uM; type: functional
D(1A) dopamine receptor [12] = molecular target: T1, D(1A) dopamine receptor; assay: as §2; type: cell membranes; remark: listed apart in the source
In short: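 Competition binding on rat striatal membranes. The D-1 site was labelled with [3H]SCH 23390 and the D-2 site with [3H]spiperone. IC50 is the concentration giving half-maximal inhibition of binding, reported as mean ± SEM.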

Sequence of D(1A) dopamine receptor (Rattus norvegicus) (P18901 whole entry): as the sequence (P18901 whole entry) above

| SMILES | stimulation [1] [%] | residual activity [2] [%] | residual activity [3] [%] | residual activity [4] [%] | residual activity [5] [%] | stimulation [6] [%] | residual activity [7] [%] | IC50 (D(1A) dopamine receptor [8]) [µM] | residual activity [9] [%] | Ratio [10] | IC50 (D(2) dopamine receptor) [µM] | stimulation [11] [%] | residual activity ([1]; values are per cent of control) [%] | IC50 (D(1A) dopamine receptor [12]) [µM] | residual activity ([6]; values are per cent of control) [%] |
| --- | --- | --- | --- | --- | --- | --- | --- | --- | --- | --- | --- | --- | --- | --- | --- |
| NCCc1ccc(O)c(O)c1 | 113 | 110 | 87 | 92 | 95 | 104 | 83 | – | – | – | – | – | – | – | – |
| Br.CCCN(CCC)CCc1ccc(Cl)c(O)c1 | 101 | 105 | 90 | 88 | 96 | – | 86 | 50.7 | 115 | 3.93 | 12.9 | – | – | – | – |
| CCCN(CCc1cccc(O)c1)CCc1ccc(Cl)c(O)c1 | 116 | 125 | 83 | 91 | 94 | 103 | 81 | 11.2 | 128 | 15.3 | 0.73 | – | – | – | – |
| CCCN(CCc1ccccc1)CCc1ccc(Cl)c(O)c1 | 113 | 118 | 78 | 86 | 93 | 104 | 76 | 24.4 | 128 | 17.6 | 1.39 | – | – | – | – |
| Br.NCCc1ccc(Cl)c(O)c1 | 98 | 95 | 87 | 90 | 101 | – | 84 | 25.3 | 105 | 0.96 | 26.3 | – | – | – | – |
| Br.CCCN(CCCc1ccc(O)cc1)CCc1ccc(Cl)c(O)c1 | – | 100 | 82 | 86 | 96.4 | – | – | 16.9 | 110 | 19.9 | 0.85 | 101 | – | – | – |
| CCCN(CCc1ccccc1)CCc1cccc(O)c1 | – | – | 86 | 95 | – | – | 84 | 92.8 | – | 124 | 0.75 | – | – | – | – |
| CCCN(CCc1ccc(O)cc1)CCc1ccc(Cl)c(O)c1 | – | 136 | 74 | 81 | 92 | – | 74 | – | 136 | 20.1 | 0.9 | – | 130 | 18.1 | 126 |
